Assay results as given in ChEMBL document CHEMBL3600340, “Design and synthesis of new barbituric- and thiobarbituric acid derivatives as potent urease inhibitors: Structure activity relationship and molecular modeling studies” (Bioorg Med Chem, 2015).

Target: Urease (Canavalia ensiformis, UniProt P07374)
Assay: Inhibition of jack bean Urease assessed as ammonia production after 15 mins by indophenol method
Procedure, shortened: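 Jack bean urease preincubated with test compound (0.5 mM, concentration as printed) in buffer containing 100 mM urea at 30 °C for 15 min, pH 6.8. Ammonia quantified by indophenol method (phenol/nitroprusside plus alkaline hypochlorite). Absorbance read at 630 nm after 50 min.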

Urease, sequence (P07374 whole entry): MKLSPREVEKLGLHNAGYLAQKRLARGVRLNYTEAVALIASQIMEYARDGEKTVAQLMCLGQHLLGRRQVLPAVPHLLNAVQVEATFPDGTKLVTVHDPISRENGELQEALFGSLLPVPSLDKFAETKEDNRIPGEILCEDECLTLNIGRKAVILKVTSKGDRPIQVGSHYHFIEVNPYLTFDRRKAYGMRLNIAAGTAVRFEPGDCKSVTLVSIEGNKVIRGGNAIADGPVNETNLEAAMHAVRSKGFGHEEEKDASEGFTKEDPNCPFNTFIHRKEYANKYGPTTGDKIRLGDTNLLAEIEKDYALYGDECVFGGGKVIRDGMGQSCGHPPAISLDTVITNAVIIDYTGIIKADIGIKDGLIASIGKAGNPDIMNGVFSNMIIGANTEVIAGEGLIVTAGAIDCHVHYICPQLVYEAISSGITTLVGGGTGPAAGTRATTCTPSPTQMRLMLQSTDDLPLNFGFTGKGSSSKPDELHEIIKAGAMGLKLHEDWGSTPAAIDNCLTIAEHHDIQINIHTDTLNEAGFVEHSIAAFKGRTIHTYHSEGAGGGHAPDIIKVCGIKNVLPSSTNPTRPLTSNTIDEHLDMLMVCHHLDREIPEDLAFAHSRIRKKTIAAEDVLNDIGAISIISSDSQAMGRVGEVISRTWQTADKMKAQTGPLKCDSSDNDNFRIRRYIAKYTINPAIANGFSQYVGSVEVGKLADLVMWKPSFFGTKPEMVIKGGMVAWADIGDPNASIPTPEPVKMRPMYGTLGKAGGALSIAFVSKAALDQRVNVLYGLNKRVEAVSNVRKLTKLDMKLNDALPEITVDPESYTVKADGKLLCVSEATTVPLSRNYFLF

| SMILES | IC50 [µM] |
| --- | --- |
| O=C1NC(=O)C(=CNc2ccc(C(=O)O)c(O)c2)C(=O)N1 | 88.3 |
| O=C1NC(=O)C(=CNc2ccc([N+](=O)[O-])c(C(=O)O)c2)C(=O)N1 | 25.8 |
| O=C1NC(=S)NC(=O)C1=CNc1ccccc1C(=O)O | 13 |
| O=C1NC(=S)NC(=O)C1=CNc1cccc(C(=O)O)c1 | 21.8 |
| O=C1NC(=S)NC(=O)C1=CNc1ccc(C(=O)O)cc1 | 8.93 |
| O=C1NC(=S)NC(=O)C1=CNc1ccc(C(=O)O)c(O)c1 | 32.3 |
| O=C1NC(=S)NC(=O)C1=CNc1cc([N+](=O)[O-])ccc1C(=O)O | 8.53 |
| O=C1NC(=S)NC(=O)C1=CNc1cc(C(=O)O)ccc1O | 18.9 |
| O=C1NC(=S)NC(=O)C1=CNc1ccc([N+](=O)[O-])c(C(=O)O)c1 | 39.8 |
| O=C1NC(=S)NC(=O)C1=CNc1cc(C(=O)O)ccc1Cl | 26.7 |
| O=C1NC(=O)C(=CNc2ccccc2S)C(=O)N1 | 52.6 |
| O=C1NC(=S)NC(=O)C1=CNc1ccccc1C(F)(F)F | 65.3 |
| O=C1NC(=S)NC(=O)C1=CNc1cccc(C(F)(F)F)c1 | 24.6 |
| O=C1NC(=S)NC(=O)C1=CNc1ccc(C(F)(F)F)cc1 | 136 |
| O=C1NC(=S)NC(=O)C1=CNc1cc([N+](=O)[O-])ccc1C(F)(F)F | 28.7 |
| O=C1NC(=S)NC(=O)C1=CNc1cc(Cl)cc(Cl)c1 | 89.2 |
| O=C1NC(=S)NC(=O)C1=CNc1ccc(I)cc1 | 41.3 |
| O=C1NC(=S)NC(=O)C1=CNc1ccccc1O | 19.7 |
| O=C1NC(=S)NC(=O)C1=CNc1ccccc1S | 15 |
